The test system of test [1] is Streptococcus pneumoniae. The test can be described thus: Activity of Streptococcus pneumoniae mevalonate kinase expressed in Escherichia coli by pyruvate kinase/lactate dehydrogenase coupled assay. Put shortly:
(§1)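 S. pneumoniae MK expressed in E. coli as His6-GST fusion, with tags removed. Lactone analogues were hydrolysed in 2.0 M LiOH (rt, 1 h), titrated to pH 7.0, and used as racemic acids. ADP formation was coupled to NADH oxidation (pyruvate kinase 10.0 units/ml, lactate dehydrogenase 20.0 units/ml), read continuously at 386 nm. Buffer: ATP 4.0 mM, MgCl2 5.0 mM, NADH 0.82 mM, PEP 1.0 mM, KCl 50 mM, β-mercaptoethanol 20.0 mM, Hepes/K+ 50 mM pH 8.0, 25 °C. Progress curves were compared with mevalonate.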

The test system of test [2] is Streptococcus pneumoniae. Description: Activity of Streptococcus pneumoniae phosphomevalonate kinase expressed in Escherichia coli by pyruvate kinase/lactate dehydrogenase coupled assay. The essentials:
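S. pneumoniae PMK was expressed in E. coli as His6-GST fusion, with tags removed. Substrates were the phosphorylated analogues, compared with phosphomevalonate. ADP formation was linked 1:1 to NADH oxidation via pyruvate kinase (10.0 units/ml) and lactate dehydrogenase (20.0 units/ml), monitored at 386 nm. Conditions: ATP 4.0 mM, MgCl2 5.0 mM, NADH 0.82 mM, PEP 1.0 mM, KCl 50 mM, β-mercaptoethanol 20.0 mM, Hepes/K+ 50 mM pH 8.0, 25 °C.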

Test [3] has as its system Streptococcus pneumoniae. The test can be described thus: Activity of Streptococcus pneumoniae mevalonate kinase expressed in Escherichia coli assessed as enzyme activity by pyruvate kinase/lactate dehydrogenase coupled assay relative to mevalonate. Put shortly:
as §1

A short description of test [4]: Binding affinity to Streptococcus pneumoniae mevalonate kinase.

The source made the active and inactive calls. No cut-off for these calls is given here.

For the compound `C#CC(O)(CCO)CC(=O)O` (racemic), the result in test [1] and in test [2] was Active. In the case of `C=C(C)C(O)(CCO)CC(=O)O` (racemic), the Activity in test [3] is below 0.0025%. In the case of `C=CC(O)(CCO)CC(=O)O` (racemic), the outcome in test [1] and in test [2] was Active. Regarding `C=CCC(O)(CCO)CC(=O)O` (racemic), the result in test [1] and in test [2] was Active.

As to `CC#CC(O)(CCO)CC(=O)O` (racemic), the Activity in test [3] is below 0.0025%. For the compound `CC(C)C(O)(CCO)CC(=O)O` (racemic), in test [3], the Activity was below 0.0025%. Consider `CC(C)CC(O)(CCO)CC(=O)O` (racemic), for which the outcome in test [1] and in test [2] was Active. Turning to `CCC(O)(CCO)CC(=O)O` (racemic), the result in test [1] and in test [2] was Active. In the case of `CCCC(O)(CCO)CC(=O)O` (racemic), the outcome in test [1] and in test [2] was Active. With `CCCCC(O)(CCO)CC(=O)O` (racemic), the Activity in test [3] is below 0.0025%. `O=C(O)CC(O)(CCO)C1CC1` (racemic): the outcome in test [1] and in test [2] was Active. As to `C[C@@](O)(CCOP(=O)(O)OP(=O)(O)O)CC(=O)O` [DIPHOSPHOMELAVONATE], the Ki (as a rule, a measure of affinity in units of concentration, obtained from inhibition or displacement) in test [4] was determined as 500 nM.

These data come from ChEMBL document CHEMBL1159110, “Mevalonate analogues as substrates of enzymes in the isoprenoid biosynthetic pathway of Streptococcus pneumoniae” (Bioorg Med Chem, 2010).
